Series [1] can be described thus: Pharmacokinetic studies in C57BL/6 mice. The series is classed as in vivo. Conditions: male, C57BL/6, mouse, brain, intraperitoneal.
Series [2] is described as follows: Brain tissue binding assay. The series is classed as in vitro ADME.
For series [3], the system named is mouse forebrain primary neuronal cultures. Description: Neuronal histone acetylation assay. The series is classed as cell-based. Conditions: 10 μM, 24 h, relative to vehicle. A digest of the protocol: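 Primary mouse forebrain neurons were treated on culture day 13 for 24 h at 10 μM, then formaldehyde-fixed. They were stained with anti-AcH3K9 or anti-AcH4K12 and a green fluorescent secondary, and fluorescence was read by microcytometer. Read-out was the percentage of cells above a baseline threshold set in DMSO-treated cells. Two experiments in triplicate from separate dissections and cultures.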

Series [4] concerns CK-p25 mice. Kind of series: Context-dependent fear conditioning in CK-p25 mice. The series is classed as in vivo, mouse. Conditions: 1 mg/kg i.p. daily for 10 days. In short, it runs like this:
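CK-p25 male mice induced at 3 months of age for 6 weeks for forebrain p25 expression; p25-lacking heterozygous littermates as controls. Test compound in 5% DMSO, then 30% Cremophor/65% saline, given i.p. daily for 10 days before behaviour; vehicle without compound. Training: 3 min habituation, two 2 s 0.8 mA shocks 30 s apart, 15 s more. Freezing scored on 3 min context re-exposure 24 h later. Mean ± SEM; ANOVA/Tukey or one-tailed t test.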

In series [5] the test system is CK-p25 mice. Description: Tolerability on daily dosing in CK-p25 mice. The series is classed as in vivo, mouse. In short, it runs like this:
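Induced CK-p25 mice were given test compound i.p. daily for 10 days, dissolved in 5% DMSO then diluted in 30% Cremophor/65% physiological saline and prepared immediately before injection. Mortality and toxicity were noted over the treatment period.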

The subject of series [6] is hippocampal CA1 neurons of CK-p25 mice. Description: Immunohistochemistry of H4K12 acetylation in hippocampal CA1 neurons. Conditions: after 10 day treatment, compared to vehicle treated group. The series is classed as in vivo, mouse. A digest of the protocol: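 Hippocampal tissue from CK-p25 mice given test compound or vehicle i.p. daily for 10 days. Coronal 40 μm slices were permeabilised in 0.1% Triton X-100, blocked, and incubated overnight with acetyl-histone antibody in 0.3% Triton X-100/10% FBS in PBS. Fluorescent secondary and Hoechst nuclear stain followed. Confocal images at identical settings. Mean signal in 20–40 non-apoptotic cells per condition was scored blind. Mean ± SEM.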

The test system of series [7] is wild-type male C57BL/6 mice. Kind of series: Tolerability on daily dosing in wild-type mice. Conditions: 30 mg/kg daily for 10 consecutive days. The series is classed as in vivo, mouse.

Entries after “also recorded” stand apart in the source; their conditions may differ.

Turning to `CC(=O)NC1CCN(C(=O)Nc2cc(-c3cccs3)ccc2N)CC1` [BRD3227], in series [1], the Kp was determined as 0.01.

In turn, `Nc1ccc(-c2ccncc2)cc1NC(=O)N1CCCC1` [BRD6688] yielded a fraction unbound in series [2] of 0.54. Further, in series [3], the AcH3K9 acetylation change result was “significant increases” and the AcH4K12 acetylation change entry is listed as “significant increases”. The compound also displayed a Kp in series [1] of 0.26. In addition, the “contextual fear conditioning, freezing” value in series [4] is recorded as “rescued the memory defects; also recorded: restored the freezing response to normal levels”. Also, the toxicity entry in series [5] (1 mg/kg, CK-p25 mice) was “No toxicity was observed”. The mortality in series [5] (10 mg/kg, over 10 day treatment, single study, unknown cause) is listed as 5 out of 10. Moreover, in series [6], the “H4K12 acetylation in hippocampal CA1 neurons” value is given as “increased H4K12 acetylation”. Moreover, the toxicity result in series [7] was “No toxicity was observed”.

The term fraction unbound denotes free concentration divided by total concentration. Higher therefore signals much free substance.

The values above are taken from paper PMC4310013 (Chemical Science, 2014).
